# High-throughput results as filed in PubChem.
# The list is not random: actives were taken first. Their share in the collection is about 2.9%.
# NRP1-CendR mod = modulators of CendR peptide binding to human neuropilin-1 | inhibition, % at 25 µM | O14786 | hit rate 0.85% among 360,000 | FAM-RPARPAR peptide binding to NRP-1, fluorescence polarization;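 active means inhibition or corrected inhibition above about 18%, plus a signal ratio from 0.5 to 1.5, limit read from the data, passing the limit was not always enough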
# ADAM17 inh = inhibits human ADAM17; recombinant ADAM17, EDANS/DABCYL FRET peptide cleavage; inhibition, % at 6.95 µM; hit rate 0.83% among 370,000; AID 720648;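 active means inhibition above the mean of compounds lying between control limits plus 3 SD, set per campaign, cut at about 8.5% in these data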;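 further: 0% = DMSO-only wells as the low control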
# Arr AP2 block = blocks beta-arrestin peptide binding to AP2 adaptin. hit rate 0.31% among 340,000. FITC-arrestin peptide / GST-AP2 beads, flow cytometry; AP2 beta2 appendage carries R879A mutation. inhibition, % at 10 µM;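 active means inhibition above a set limit, near 3 SD of compounds lacking own fluorescence, cut at about 54% in these data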;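 further: plate controls were DMSO wells for no effect and 5 µM unlabelled arrestin peptide for full effect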
#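 system = GST-tagged AP2 beta2-adaptin appendage (R879A) on 4 µm glutathione beads | reagent = FITC-labelled arrestin peptide probe, 50 nM final | schedule = compound with beads 12 min RT, then probe 1 h RT | signal = HyperCyt-sampled flow cytometry, FL1 channel, ex 488/em 535 nm | read-out = percent response from loss of bead-bound FITC fluorescence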
# FAS-TE inh = blocks the thioesterase domain of human fatty acid synthase; P49327; recombinant FAS-TE, OMFH fluorogenic substrate, fluorescence endpoint; inhibition, % at 15 µM; hit rate 0.67% among 360,000; AID 602261;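 active means compounds whose normalised, plate-corrected inhibition of enzyme fluorescence in the single-dose primary screen is 50% or more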;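 further: 0% = DMSO with enzyme and 100% = substrate without enzyme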
# ADAM10 inh = inhibits human ADAM10; inhibition, % at 7 µM; recombinant ADAM10, EDANS/DABCYL FRET peptide cleavage, 3 h; hit rate 0.62% among 370,000; O14672;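 active means inhibition above a per-campaign cutoff equal to the mean of compounds falling between control-based bounds plus 3 SD, cut at about 20% in these data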;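 further: 0% = DMSO wells while the 100% control is not disclosed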
# Target sequence (O14672 214-748 limits assumed): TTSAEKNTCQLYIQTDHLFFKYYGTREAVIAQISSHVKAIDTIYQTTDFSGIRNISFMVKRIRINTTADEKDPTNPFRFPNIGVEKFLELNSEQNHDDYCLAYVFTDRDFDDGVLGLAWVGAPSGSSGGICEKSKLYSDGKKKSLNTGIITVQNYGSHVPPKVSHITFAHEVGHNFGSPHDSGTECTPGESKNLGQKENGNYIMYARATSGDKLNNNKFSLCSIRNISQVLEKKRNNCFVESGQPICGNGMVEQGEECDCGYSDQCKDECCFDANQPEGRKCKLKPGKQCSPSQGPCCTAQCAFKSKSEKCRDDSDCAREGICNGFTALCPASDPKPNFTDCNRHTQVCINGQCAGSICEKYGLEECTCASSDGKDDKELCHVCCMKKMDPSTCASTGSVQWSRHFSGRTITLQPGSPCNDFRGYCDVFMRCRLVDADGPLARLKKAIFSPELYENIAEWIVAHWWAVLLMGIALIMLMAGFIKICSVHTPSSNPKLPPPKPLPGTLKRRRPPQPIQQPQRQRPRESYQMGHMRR
# CaV13 FRET inh = Primary screen for inhibitors of IQ motif and Ca2+-dependent inactivation inhibitor domain binding in CACNA1D, Förster resonance energy transfer in living cells, …. inhibition, % at 12.3 µM. hit rate 0.098% among 340,000. HEK cells, CFP/YFP FRET ICDI-IQ, plate reader, 10 min; percent FRET-ratio fall versus neutral wells;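 active means mean replicate inhibition of at least 30% and at least 1% of replicates passing that level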;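 further: 0% = median of the neutral control wells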
# ADAM10 ctr = inhibits human ADAM10 in ADAM17 exosite counter-screen; shares compounds with ADAM17 inh; recombinant ADAM10, EDANS/DABCYL FRET peptide cleavage, 3 h; inhibition, % at 6.95 µM; hit rate 47% among 2,900; AID 743256;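 active means mean inhibition over the triplicate runs exceeds the activity threshold set in the earlier primary screen, cut at about 20% in these data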;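 further: 0% = DMSO wells and 100% = marimastat wells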
# ADAM17 confirm = human ADAM17 inhibition, confirmation. shares compounds with ADAM17 inh. recombinant ADAM17, EDANS/DABCYL QFRET peptide cleavage. inhibition, % at 6.95 µM. hit rate 65% among 2,900;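 active means mean inhibition across replicates above the hit cutoff set in the primary screen, cut at about 8.5% in these data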;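 further: 0% = DMSO wells and 100% = marimastat wells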
# Active calls of the source: *; · = no result given.
SMILES,NRP1-CendR mod,ADAM17 inh,Arr AP2 block,FAS-TE inh,ADAM10 inh,CaV13 FRET inh,ADAM10 ctr,ADAM17 confirm
Cc1cccc(Cn2cc(COC(=O)N3CCCC3)nn2)c1,·,-3,·,·,-8,·,·,·
CCCOC(=O)c1ccc(Oc2c(-c3ccc(OCC)cc3O)n[nH]c2C)cc1,7,9.8*,7,-24,19,-11,24*,15*
Cc1ccc(Nc2c(F)cccc2Cl)c(CC(=O)O)c1,·,1,·,·,6,·,·,·
Nn1c(SCC(=O)Nc2ccc(S(=O)(=O)Nc3nccs3)cc2)nnc1-c1ccco1,·,-1,·,·,-3,·,·,·
CSc1nc2c(=O)[nH]cnc2s1,·,-3,·,·,-1,-11,·,·
O=C(c1nc2ccccn2c1CN1CCCC(O)C1)N1CCN(C2CCCCC2)CC1 (centres undefined),-3,-6,1,-8,-30,-6,·,·
O=C(NN1CCCCC1)NN1CCCCC1,-6,-5,·,0,-8,-11,·,·
O=C(c1cn(Cc2ccccc2)nc1-c1ccc(Cl)cc1)N1CCN(c2ccccn2)CC1,8,9.5*,6,21,0,-2,16,6
COc1ccc(OC)c(Nc2ccc(Nc3cc(OC)ccc3OC)nn2)c1,17,18*,12,13,14,-4,10,9
CCC(CC)C(=O)Nc1c(C(=O)N2CCN(c3ccccc3)CC2)oc2ccccc12,6,9.3*,-3,15,-6,-2,3,4
O=C(c1cc2ncc(CCCl)cn2n1)N1CCCCCC1,-2,-4,-15,-16,-12,-5,·,·
CC(C)(C)OC(=O)N1CCC2(CC1)Oc1ccc(F)cc1C(=O)C21CC(c2cccnc2)=NO1 (centres undefined),-15,-8,8,4,-23,-6,·,·
COc1ccc(O)c(/C=N/NC(=O)c2ccc(CSc3nc(C)cc(C)n3)cc2)c1,-10,14*,·,17,19,-6,10,9.5*
Cc1ccc(S(=O)(=O)N2CCN(c3cc4c(cc3[N+](=O)[O-])n(C)c(=O)n4C)CC2)cc1,0,-1,-13,10,-9,-9,·,·
O=C1N[C@@H](Cc2c[nH]c3ccccc23)COC(=O)[C@@H](Cc2ccc(F)cc2)CC/C=C/C[C@@H]1CC(=O)N(CCO)Cc1ccccc1,-5,10*,-6,26,18,-3,59*,28*
O=C(CSc1nc(Nc2ccccc2)nc(N2CCOCC2)n1)Nc1cccc([N+](=O)[O-])c1,12,10*,-11,42,15,·,38*,22*
O=C(c1cc2ccccc2o1)N1CCN(c2ccccc2Cl)CC1,5,1,33,16,-5,-3,·,·
CC1(C(=O)NS(=O)(=O)c2ccc(Br)cc2)CCN1C(=O)Cc1cccs1 (centres undefined),5,-2,·,-9,-16,-7,·,·
O=C1c2cc(Cl)ccc2OC2(CCNCC2)C12CC(c1ccccc1)=NO2 (centres undefined),-2,3,10,-9,-1,-9,·,·
COc1ccc(C)cc1S(=O)(=O)N(CC(=O)Nc1ccc2c(c1)OCCO2)Cc1ccccc1,1,·,1,20,·,-5,·,·
CCCNC(=O)C1(C)CCN1C(=O)c1ccccc1CCc1ccccc1 (centres undefined),-4,8.8*,·,-3,7,-11,-3,0
COC(=O)C1CN(C2CCCC2)CCS(=O)(=O)N1Cc1cn(Cc2ccc(C)cc2)nn1 (centres undefined),·,4,·,·,15,·,·,·
CCC(c1nnnn1C1CCCCC1)N1CCN(C2CCCC2)CC1 (centres undefined),11,-2,-2,-8,-7,-7,·,·
COC(=O)[C@]12C[C@H](CC(=O)NCc3ccccc3)C(=O)N(Cc3ccco3)C1=C[C@H](COCc1ccccc1)O[C@@H]2C,·,10*,·,·,6,·,27*,12*
CCCC1CCC2(CC1)CCC2OC(=S)Nc1ccccc1Br (centres undefined),·,-2,·,·,3,·,·,·
SMILES,NRP1-CendR mod,ADAM17 inh,Arr AP2 block,FAS-TE inh,ADAM10 inh,CaV13 FRET inh,ADAM10 ctr,ADAM17 confirm
COc1cc(NC(=O)C2CCCN(S(=O)(=O)c3ccc(Cl)s3)C2)cc(OC)c1 (centres undefined),·,10*,·,·,5,·,35*,19*
c1ccc(-c2c[nH]c3ccc(OCCN4CCOCC4)c(-c4ccccc4)c23)cc1,·,-4,·,·,-13,·,·,·
NC(=O)CC[C@H](NC(=O)c1ccc(F)cc1)C(=O)OCC(=O)NCc1ccc(F)cc1,8,10*,26,0,4,-2,-4,4
CC(OC(=O)c1cc(S(=O)(=O)Nc2ccc(F)cc2)ccc1Cl)C(=O)Nc1ccc2c(c1)OCCO2 (centres undefined),5,9.8*,-4,18,12,-4,12,8
CC1CCCCN1S(=O)(=O)c1ccc(S(=O)(=O)N(Cc2ccccc2)Cc2ccco2)cc1 (centres undefined),-3,16*,2,31,15,·,20*,12*
COc1ccc(NC(=O)O/N=C/c2ccc(Br)cc2)cc1,5,10*,-8,15,13,-19,-1,1
CCN(C(=O)C1CCCN(c2nnc(-n3cccc3)s2)C1)c1ccccc1C (centres undefined),·,9,·,·,9,·,·,·
CCc1cc(C(=O)OC)c(NC(=O)C2CC(=O)NN2Cc2ccccc2)s1 (centres undefined),7,9.3*,-5,11,5,-7,15,15*
Cc1cccc(Nc2nnc(SCC(=O)c3ccc(Br)s3)s2)c1C,-23,12*,5,20,12,-5,16,12*
COC(=O)[C@@]12C[C@@H](CC(=O)NCc3cccc4ccccc34)C(=O)N(Cc3ccc4c(c3)OCO4)C1=CCC(C)(C)C2,-2,8.9*,·,·,18,·,20*,12*
COc1ccccc1NS(=O)(=O)c1cc(NC(=O)c2cccs2)ccc1N1CCCC1,0,10*,-8,27,20,-15,-36,4
NS(=O)(=O)c1cccc(NC(=O)COC(=O)Cc2ccc(S(=O)(=O)N3CCOCC3)s2)c1,-6,-6,17,-6,-3,-3,·,·
CCCCNc1cccc2c1S(=O)(=O)N[C@H](Cc1ccccc1)CO2,·,6,·,·,4,-4,·,·
CCCCNC(=S)N1CCN(c2ccc(C(C)=O)cc2)CC1,-7,-8,-4,0,-3,-7,·,·
CCOc1ccc(S(=O)(=O)Nc2ccc(F)cc2)c(C)c1C,-14,9.5*,7,16,18,-6,17,12*
